Measured values gathered from unrelated publications.
Compare with care: the assays were run in different laboratories.
DYRK1A: Dual specificity tyrosine-phosphorylation-regulated kinase 1A (DYRK1A, Homo sapiens, UniProt Q13627)
NPY2R: Neuropeptide Y receptor type 2 (NPY2R, Homo sapiens, UniProt P49146)
PDGFRB: Platelet-derived growth factor receptor beta (PDGFRB, Homo sapiens, UniProt P09619)

Structure (SMILES)	target	assay	setting	quantity	value
CCCCC(=O)Nc1ccc(-c2ccc3ncn(CCC)c(=O)c3c2)cn1	Serine/threonine-protein kinase 25 (STK25, Homo sapiens, UniProt O00506)	binding, competition with immobilised ligand	0.5 µM	remaining binding	85%
Cc1cc(O)c(-c2ccc([C@@H](C)CN(C)C)cc2)c2c1[nH]c(=O)c1sccc12	Microtubule-associated serine/threonine-protein kinase 3 (MAST3, Homo sapiens, UniProt O60307)	enzyme activity, inhibitor	0.1 µM	inhibition	2.4%
CC(C)(C)C1CCc2c(C(=O)N/N=C/c3ccsc3)csc2C1 (centres unmarked)	DYRK1A	enzyme activity, inhibitor, ADP detection	10 µM	inhibition	23.1%
CN(C)CCOC(=O)COc1ccc(Cl)cc1	Alpha-1D adrenergic receptor (ADRA1D, Homo sapiens, UniProt P25100)	ligand displacement, radioligand	1 µM, cell membranes	inhibition	0%
Nc1ncnc2c1ncn2[C@@H]1O[C@H](COP(=O)(O)OP(=O)(O)O)[C@@H](O)[C@H]1O	Inositol-tetrakisphosphate 1-kinase (Homo sapiens, UniProt Q13572)	enzyme activity, substrate		Km	1.5 µM
NC/C(=C\F)COc1cccc(Cn2c(=S)[nH]c(=O)c3[nH]cnc32)c1	NPY2R	ligand displacement, radioligand	10 µM	inhibition	< 50%
C#Cc1cc(-c2cc(Nc3nc(N[C@@H](C)c4ccc(F)cn4)ncc3Cl)n[nH]2)ccc1C=O	Homeodomain-interacting protein kinase 2 (HIPK2, Homo sapiens, UniProt Q9H2X6)	enzyme activity, inhibitor	0.2 µM	inhibition	40.4%
CC1(C)Oc2ccc3ccc(=O)oc3c2C/C1=N/O	DYRK1A	enzyme activity, inhibitor, ADP detection	10 µM	inhibition	38.6%
CCN1/C(=C/C(C)=O)Sc2ccc(F)cc21	NPY2R	ligand displacement, radioligand	10 µM	inhibition	0%
O=C1C2C3CC(C(Br)C3Br)C2C(=O)N1CC1CCCO1 (centres unmarked)	DYRK1A	enzyme activity, inhibitor, ADP detection	10 µM	inhibition	41.5%
COc1ccc2oc(-c3ccc4nc(N)oc4c3)c/c(=N\c3ccccc3NC(=O)CCN)c2c1	PDGFRB	binding	1 µM	remaining binding	107%
N#Cc1ccc(NC(=O)Nc2ccccc2)cc1	PDGFRB	cell-free assay, competition with immobilised ligand	25 µM	remaining binding	33%
Clc1ccc(-c2cn[nH]c2)s1	DYRK1A	enzyme activity, inhibitor, ADP detection	10 µM	inhibition	52.5%
C1=C/COCc2cc(ccc2OCCN2CCCC2)Nc2nccc(n2)-c2cccc(c2)COC/1	Myosin light chain kinase 2, skeletal/cardiac muscle (MYLK2, Homo sapiens, UniProt Q9H1R3)	binding	0.1 µM	remaining binding	76%
